The record followed here is ChEMBL document CHEMBL4422695, “Antiangiogenic Activity of Compounds Isolated from Anarrhinum pedatum” (2019).

The species named for one assay is Danio rerio. Description: Antiangiogenic activity in wild type zebrafish 24 hrs post fertilization embryos assessed as reduction in blood vessel growth at 2 uM treated for 48 hrs by alkaline phosphatase assay relative to control. The assay is classed as functional. Also noted: scale not given: the % may be the effect or the level left. The method, boiled down:
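Wild-type zebrafish embryos from natural mating, raised at 28.5 °C; healthy embryos selected at 24 hpf, dechorionated, one per well in 100 μL embryo water with agent (2 μM) in DMSO 0.2% v/v, 10 per group, exposed 24–72 hpf. Ethanol-dehydrated, diethanolamine buffer (1 M, pH 9.8) washes, p-nitrophenyl phosphate 0.5 mg/mL 30 min RT, NaOH stop, OD 405 nm; percent of control, ≥3 repeats, t-test.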

For assay [1], the system named is Chorioallantoic membrane. As to the kind of experiment: Antiangiogenic activity in chicken fertilized egg chorioallantoic membrane assessed as appearance of less dense microvasculature at 2 uM after 48 hrs by stereomicroscopic analysis. To be noted: Gallus gallus. In kind it is functional, tissue-based. The method, boiled down:
(§1)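 Fertilized chicken eggs incubated at 37 °C, positioned horizontally and rotated; 1 cm2 window opened on day 4, malformed or dead embryos excluded. Test agents at 2 μM (100 μL/egg) or retinoic acid at 3 μM, in DMSO (0.2% v/v) in Tris buffer pH 7.4; ten eggs/group. Reincubated 2 days. CAM microvasculature imaged under stereomicroscope, standardized area quantified; percent of vehicle control, three repeats, t-test.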

The test system of assay [2] is Chorioallantoic membrane. Description: Antiangiogenic activity in chicken fertilized egg chorioallantoic membrane at 2 uM after 48 hrs by stereomicroscopic analysis relative to control. In kind it is functional, tissue-based. To be noted: Gallus gallus. The method in brief: as §1
Assay [3] deals with Chorioallantoic membrane. As to the kind of experiment: Antiangiogenic activity in chicken fertilized egg chorioallantoic membrane at 3 uM after 48 hrs by stereomicroscopic analysis relative to control. In kind it is functional, tissue-based. To be noted: Gallus gallus. The method in brief:
as §1

Assay [4] concerns Chorioallantoic membrane. As to the kind of experiment: Antiangiogenic activity in chicken fertilized egg chorioallantoic membrane assessed as reduction in capillary formation at 3 uM after 48 hrs by stereomicroscopic analysis. The assay is classed as functional, tissue-based. To be noted: Gallus gallus. The method, boiled down:
as §1

Each structure is given as a SMILES string. Active and inactive are the calls of the source. No cut-off for these calls is given here.

On to `COc1cc2c(cc1O)CC[C@@H]1[C@@H]2CC[C@]2(C)[C@@H](O)CC[C@@H]12` [2-METHOXYESTRADIOL], for which the Activity in the assay listed under Danio rerio came to 52%. `C[C@]12O[C@H]1[C@@H](O)[C@]1(O)C=CO[C@@H](O[C@@H]3O[C@H](CO)[C@@H](O)[C@H](O)[C@H]3O)[C@@H]12` [ANTIRRHINOSIDE]: in the assay with Chorioallantoic membrane [1], the result was Active. Further, the Activity with Chorioallantoic membrane [2] worked out at 29.9%; in the assay filed under Danio rerio, 81%. In the case of `C[C@]12O[C@H]1[C@@H](OC(=O)C=Cc1ccc(O)cc1)[C@]1(O)C=CO[C@@H](O[C@@H]3O[C@H](CO)[C@@H](O)[C@H](O)[C@H]3O)[C@@H]12` (mixture of isomers), in the assay filed under Danio rerio, the Activity came out at 77.38%. In the case of `C/C(=C\CO)CC/C=C(\C)C(=O)O[C@@H]1[C@@H]2O[C@]2(CO)[C@H]2[C@H](O[C@@H]3O[C@H](CO)[C@@H](O)[C@H](O)[C@H]3O)OC=C[C@@]12O`, the result in the assay listed under Danio rerio was inactive. For the compound `O=C(/C=C/c1ccccc1)OC[C@H]1O[C@@H](O[C@@H]2OC=C[C@@]3(O)[C@H](O)[C@@H]4O[C@]4(CO)[C@@H]23)[C@H](O)[C@@H](O)[C@@H]1O`, in the assay filed under Danio rerio, the result was inactive. In the case of `C=C[C@@](C)(O)CC/C=C(\C)C(=O)O[C@@]12C=CO[C@@H](O[C@@H]3O[C@H](CO)[C@@H](O)[C@H](O)[C@H]3O)[C@@H]1[C@@]1(C)O[C@H]1[C@H]2OC(=O)/C(C)=C/CC/C(C)=C/CO`, the result in the assay listed under Danio rerio was inactive. With `C/C(=C\CO[C@@H]1O[C@H](CO)[C@@H](O)[C@H](O)[C@H]1O)CC/C=C(\C)C(=O)O[C@@H]1O[C@H](CO)[C@@H](O)[C@H](O)[C@H]1O`, in the assay listed under Danio rerio, the outcome was inactive. `C=C[C@@](C)(O)CC/C=C(\C)C(=O)O[C@@]12C=CO[C@@H](O[C@@H]3O[C@H](CO)[C@@H](O)[C@H](O)[C@H]3O)[C@@H]1[C@@]1(CO)O[C@H]1[C@H]2OC(=O)/C(C)=C/CC/C(C)=C/CO`: the result with Chorioallantoic membrane [1] was Active. The compound also returned an Activity in the assay with Chorioallantoic membrane [2] of 31.4%. In the assay filed under Danio rerio, the outcome was inactive. For the compound `C=C[C@@](C)(O)CC/C=C(\C)C(=O)OC[C@H]1O[C@@H](O[C@@H]2OC=C(C(=O)O[C@@H]3CO[C@](O)(CO)[C@@H](O)[C@@H]3O)[C@H]3CC[C@](C)(O)[C@@H]23)[C@H](O)[C@@H](O)[C@@H]1O`, the outcome in the assay on Chorioallantoic membrane [1] was Active. Further, the Activity with Chorioallantoic membrane [2] worked out at 21.5%; in the assay filed under Danio rerio it was 72.72%.

In the case of `C/C(=C\CO)CC/C=C(\C)C(=O)OC[C@H]1OC(O)[C@H](O)[C@@H](O)[C@@H]1O` (some centres not stated), the outcome in the assay listed under Danio rerio was inactive. Consider `C/C(=C\CO)CC/C=C(\C)C(=O)O[C@@H]1[C@@H]2O[C@]2(C)[C@H]2[C@H](O[C@@H]3O[C@H](CO)[C@@H](O)[C@H](O)[C@H]3O)OC=C[C@@]12O`, for which the outcome in the assay with Chorioallantoic membrane [1] was Active. Moreover, the Activity with Chorioallantoic membrane [2] is 29.6%; in the assay listed under Danio rerio, 48.33%.

For the compound `C=C[C@@](C)(O)CC/C=C(\C)C(=O)O[C@@H]1O[C@H](CO)[C@@H](O)[C@H](O)[C@H]1O`, the outcome in the assay with Chorioallantoic membrane [1] was Active. For the same compound, the Activity worked out at 29% with Chorioallantoic membrane [2] and 56.98% in the assay listed under Danio rerio.

Regarding `C/C(=C\CO)CC/C=C(\C)C(=O)O[C@@H]1O[C@H](CO)[C@@H](O)[C@H](O)[C@H]1O`, the Activity in the assay listed under Danio rerio is 79.82%.

Take `CC1=C(/C=C/C(C)=C/C=C/C(C)=C/C(=O)O)C(C)(C)CCC1`: the Activity with Chorioallantoic membrane [3] turned out to be 45%. Moreover, the outcome in the assay with Chorioallantoic membrane [4] was Active. For `C/C(=C\CO)CC/C=C(\C)C(=O)O[C@@H]1[C@@H]2O[C@]2(CO)[C@H]2[C@H](O[C@@H]3O[C@H](CO)[C@@H](O)[C@H](O)[C@H]3O)OC=C[C@@]12OC(=O)/C(C)=C/CC/C(C)=C/CO`, the outcome in the assay filed under Danio rerio was inactive.

For the compound `C/C(=C\CO)CC/C=C(\C)C(=O)O[C@@H]1[C@@H]2O[C@]2(C)[C@H]2[C@H](O[C@@H]3O[C@H](CO)[C@@H](O)[C@H](O)[C@H]3O)OC=C[C@@]12OC(=O)/C(C)=C/CC/C(C)=C/CO`, the result in the assay listed under Danio rerio was inactive. Turning to `C[C@]1(O)CC[C@@H]2C(C(=O)O[C@@H]3CO[C@](O)(CO)[C@@H](O)[C@@H]3O)=CO[C@@H](O[C@@H]3O[C@H](COC(=O)C=Cc4ccc(O)cc4)[C@@H](O)[C@H](O)[C@H]3O)[C@@H]21` (mixture of isomers), in the assay filed under Danio rerio, the result was inactive. `C[C@]12O[C@H]1[C@@H](OC(=O)/C=C/c1ccccc1)[C@]1(O)C=CO[C@@H](O[C@@H]3O[C@H](CO)[C@@H](O)[C@H](O)[C@H]3O)[C@@H]12`: the outcome in the assay with Chorioallantoic membrane [1] was Active. Besides, the Activity in the assay on Chorioallantoic membrane [2] was 23.9%. The outcome in the assay filed under Danio rerio was inactive. Consider `C/C(=C/CO)CC/C=C(\C)C(=O)OC[C@H]1O[C@@H](O[C@@H]2OC=C(C(=O)O[C@@H]3CO[C@](O)(CO)[C@@H](O)[C@@H]3O)[C@H]3CC[C@](C)(O)[C@@H]23)[C@H](O)[C@@H](O)[C@@H]1O`, for which the outcome in the assay filed under Danio rerio was inactive.
